This is a sample that favours compounds with a hit; in the whole collection about 1.9% have one here.
NTR1 agonist: agonists of human NTR1, primary screen, imaging, U2OS cells, beta-arrestin-GFP, high content. actives 0.17% (n = 330,000). activation, % at 20 µM. NTR1-U2OS beta-arrestin-GFP spot imaging, agonist mode. Neurotensin receptor type 1 (Homo sapiens), P30989. AID 493036, 2011;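 active = activation at or above 40% of the spot to cytoplasm intensity ratio, with at least 20 cells analyzed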;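 note: 0% = DMSO without peptide and 100% = 100 nM NTR1 peptide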
MC4R ag barr: MC4R agonists recruiting beta-arrestin, primary screen, cell-based, luminescence, agonist arm of biased-ligand search | Melanocortin receptor 4 (Homo sapiens), P32245 | activation, % at 8.9 µM | U2OS MC4R beta-arrestin complementation; percent of melanotan II response, DMSO zero | actives 0.98% (n = 360,000);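 active = activation above a per-plate cutoff, the mean activation of sample wells on that plate plus 3 SD, cut at about 8% in these data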
Target sequence (P32245 whole entry, looked up): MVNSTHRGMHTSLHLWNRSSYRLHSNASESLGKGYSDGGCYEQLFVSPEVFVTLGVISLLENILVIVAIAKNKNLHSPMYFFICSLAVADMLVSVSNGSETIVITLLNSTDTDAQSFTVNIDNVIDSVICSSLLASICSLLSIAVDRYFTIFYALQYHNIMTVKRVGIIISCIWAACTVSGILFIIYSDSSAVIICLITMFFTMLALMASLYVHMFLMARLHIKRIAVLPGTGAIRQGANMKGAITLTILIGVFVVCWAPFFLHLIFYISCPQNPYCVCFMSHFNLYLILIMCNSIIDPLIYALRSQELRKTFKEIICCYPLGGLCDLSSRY
TLR4 MyD88 comp: inhibitors of TLR4-MyD88 association in cells, primary screen, cell-based, HeLa CL3-4, BLA complementation, FRET ratio. Toll-like receptor 4 (Homo sapiens) + Myeloid differentiation primary response protein …. HeLa CL3-4 TLR4/MyD88 BLA complementation. inhibition, % at 8.4 µM. actives 0.18% (n = 200,000). AID 861, 2007; in the data active = inhibition above about 25%;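 note: 0% = vehicle and 100% = reference inhibitor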
TLR9-MyD88 block: inhibitors of TLR9-MyD88 association in cells, primary screen, cell-based, CHO, BLA complementation, fluorescence; AID 504734, 2011; actives 0.21% (n = 340,000); inhibition, % at 4.98 µM; CCF4 FRET ratio;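 active = inhibition above the mean over all tested compounds plus 3 SD, cut at about 21% in these data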;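 note: 0% = DMSO only wells and 100% = clavulanate BLA inhibitor control wells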
MC4R antag cAMP: MC4R antagonists of cAMP signaling, primary screen, cell-based, TR-FRET, antagonist arm of biased-ligand search; MC4R-expressing cells, MTII-stimulated cAMP, LANCE TR-FRET; inhibition, % at 6.5 µM; actives 0.48% (n = 360,000);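 active = inhibition above its plate's cutoff, the mean of tested wells on that plate plus 3 SD, cut at about 29% in these data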;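 note: 0% = Melanotan II alone and 100% = Melanotan II plus saturating MCL0020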
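Assay system: human MC4R-expressing U2OS cells; reagent: Melanotan II stimulation of cells; dosing: 6.5 µM single dose; timing: compound 30 min, challenge 1 h, detection 1 h; signal: TR-FRET cAMP assay; replicates: one well per compound, no replicates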
NOD2-RIPK2 inh: NOD2-RIPK2 binding disruptors in cells, primary screen, fluorescence, CHO cells, BLA complementation; CCF4 ratio; inhibition, % at 4.98 µM; actives 0.38% (n = 360,000); AID 624267, 2012; in the data active = inhibition above about 21%;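 note: 0% = vehicle only and 100% = reference blocker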
MC4R barr ag: MC4R beta-arrestin agonists, retest, confirmation, cell-based, luminescence, U2OS | shares compounds with MC4R ag barr | activation, % at 8.9 µM | AID 602192, 2012 | actives 31% (n = 2,400) | U2OS MC4R beta-arrestin recruitment; scaled DMSO 0%, Melanotan II 100%;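 active = mean activation across replicates above the hit cutoff set in the earlier primary screen, cut at about 8% in these data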
MOR-DOR barr ag: agonists of MOR-DOR heterodimerization, counter-screen for MC4R biased agonist project, cell-based, luminescence; actives 5.8% (n = 2,400); U2OS PathHunter beta-arrestin, beta-gal luminescence; percent of deltorphin B response, DMSO zero; shares compounds with MC4R ag barr; AID 602194, 2012; activation, % at 9.2 µM;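 active = mean activation across replicates exceeds the hit threshold derived in the earlier primary screen, cut at about 18% in these data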;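 note: 100% = deltorphin B at 0.9 µM final and 0% = DMSO alone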
* = called active by the depositor; . = no result given.

SMILES | NTR1 agonist | MC4R ag barr | TLR4 MyD88 comp | TLR9-MyD88 block | MC4R antag cAMP | NOD2-RIPK2 inh | MC4R barr ag | MOR-DOR barr ag
CCn1c(SCC(=O)Nc2ccc(C(C)=O)cc2)nc2nc3c(cc2c1=O)CCCC3 | 6 | 19* | 10 | -11 | 11 | -13 | 18* | 2
CC(NC(=O)CSc1ccc(S(=O)(=O)N2CCOCC2)cn1)c1ccc(Cl)cc1Cl (stereo not drawn) | . | 0 | . | -5 | 9 | 14 | . | .
O=C(Nc1cc(Cl)ccc1-n1cncn1)c1ccc([N+](=O)[O-])s1 | 0 | -3 | . | 2 | 11 | -2 | . | .
COc1ccccc1C(=O)NNC(=O)c1ccc(NC(=O)C(C)C)cc1 | . | -1 | 16 | 1 | -1 | 4 | . | .
COc1cccc(CNc2ccc([N+](=O)[O-])c(NCC(=O)O)n2)c1 | -1 | -3 | -6 | 7 | -3 | -118 | . | .
COC(=O)c1sc2nc(C)nc(SCC(=O)Nc3sccc3C(N)=O)c2c1C | 7 | 19* | . | -6 | 0 | -3 | 8 | 5
COC(=O)c1cc2ccccc2c(-c2c(O)ccc3ccccc23)c1O | 23 | 17* | -8 | 7 | -17 | 10 | 13* | 10
CCC(CC)COC(=O)C1=C(C)NC(=O)NC1c1ccccc1Br (stereo not drawn) | 2 | 2 | . | -9 | 2 | 1 | . | .
O=C1N/C(=N/c2ccccn2)SC1Cc1ccccc1 (stereo not drawn) | 0 | 2 | 9 | 4 | 10 | -3 | . | .
COc1ccc(S(=O)(=O)N2CCc3ccccc32)cc1C(=O)Nc1ccc(C(N)=O)cc1 | 0 | -1 | . | 0 | 17 | 2 | . | .
CCOC(=O)Cn1c(=NC(=O)c2nc3ccccc3s2)sc2cc(S(N)(=O)=O)ccc21 | 29 | 12* | -28 | -7 | 28 | -16 | 1 | 3
O=c1onc(-c2cccnc2)n1-c1ccccc1F | -1 | 1 | . | 1 | 0 | -7 | . | .
COc1ccc(OCc2n(CC(=O)OC3CC(C)CCC3C(C)C)c3ccccc3[n+]2C)cc1 (stereo not drawn) | 28 | 38* | . | 2 | -6 | -4 | 11* | 9
CSc1ccc(NC(=O)NCCCN2CCC(Cc3ccccc3)CC2)cc1 | 7 | 4 | . | -6 | 0 | 4 | . | .
COc1ccc(CNC(=O)Nc2nc(C(N)Cc3ccc(C(F)(F)F)cc3)cs2)cc1 (stereo not drawn) | . | 16* | . | . | -7 | 0 | 17* | 12
COc1cccc(/C=C/C(=O)N(C)CC(=O)Nc2ccc(Cl)c(C(F)(F)F)c2)c1 | 1 | 12* | . | -8 | -3 | 6 | 1 | 6
CNC(=S)N1N=C(c2ccc(Br)cc2)CC1c1ccc(Br)cc1 (stereo not drawn) | 3 | -1 | -9 | 5 | 1 | -5 | . | .
O=C(Nc1cccnc1)c1cc(-c2cccnc2)nc2ccc(Br)cc12 | 9 | 2 | 3 | 0 | 16 | -21 | . | .
CC(C)N(C)C1=CC(=O)C(N(C)C(C)C)=CC1=O | . | -3 | . | 4 | -9 | -14 | . | .
CCOc1ccccc1/C=C(/NC(=O)c1ccccc1)C(=O)NC(C)c1ccccc1 (stereo not drawn) | 3 | -1 | -3 | -2 | 8 | -4 | . | .
CCCCOc1ccc(S(=O)(=O)NNC(=O)c2cc3ccccc3o2)cc1 | 4 | 5 | -15 | -4 | -2 | -7 | . | .
C/C(=C\C=C(C#N)C#N)c1cc(C#N)c(N)o1 | -1 | 14* | 1 | -8 | -15 | 3 | 57* | 20*
COc1ccccc1-c1cc(C(=O)Nc2cc(C)n(Cc3ccc(Cl)cc3)n2)no1 | 16 | 21* | -4 | -7 | 5 | 3 | 15* | 8
CN(C)CCCNc1nc2cc(-c3ccc(F)cc3)sc2c(=O)n1C | . | 2 | . | . | 8 | -4 | . | .
O=C(O)Cn1cc(/C=C/[N+](=O)[O-])c2ccccc21 | 1 | -3 | -4 | -7 | -5 | -8 | . | .
SMILES | NTR1 agonist | MC4R ag barr | TLR4 MyD88 comp | TLR9-MyD88 block | MC4R antag cAMP | NOD2-RIPK2 inh | MC4R barr ag | MOR-DOR barr ag
COc1ccc(NC(=O)c2sc3cc(C(F)(F)F)cnc3c2-c2cccs2)cc1 | 2 | 9.8* | -5 | -16 | 3 | -4 | -1 | 3
Nc1nc2c(nc(SCc3ccccc3Br)n2[C@@H]2O[C@H](CO)[C@@H](O)[C@H]2O)c(=O)[nH]1 | 2 | 0 | . | -9 | 2 | -10 | . | .
COc1ccc(N2CC(O)=C(c3nc(-c4ccc(F)cc4)cs3)C2=N)cc1Cl | 4 | 11* | 0 | -7 | 10 | 7 | 13* | 3
CCc1nnc(NC(=O)c2ccc(COc3cccc(C)c3)o2)s1 | -1 | 14* | . | -8 | 19 | 6 | 3 | 2
COc1ccc(Cn2c(C)c(C)c(C#N)c2NC(=O)Nc2ccc(Cl)cc2)cc1 | -1 | 13* | -6 | -1 | 12 | 2 | 1 | 5
COc1c(F)c(F)c(C(=O)Nc2ccc(N3CCN(Cc4ccccc4)CC3)cc2)c(F)c1F | 10 | 11* | -14 | 4 | 13 | 0 | 2 | 4
N#Cc1c(-c2cccc(Br)c2)cc(-c2cccnc2)nc1N | 8 | 32* | -8 | 2 | 9 | -3 | 6 | 16
O=C(COC(=O)c1ccccc1Nc1cccc(C(F)(F)F)c1)NCc1ccco1 | -2 | 13* | 10 | 6 | -7 | 3 | 6 | 9
COc1cccc(C(C)NC(=O)Cc2cccs2)c1 (stereo not drawn) | 0 | 2 | . | -4 | 21 | -5 | . | .
Cc1cc(CSc2ccccc2)ccc1NC(=O)c1ccc(Cl)c([N+](=O)[O-])c1 | -4 | 22* | -1 | -16 | 11 | -6 | 3 | 5
CCOC(=O)Nc1nnc(/C=C/c2ccc(OC)cc2)s1 | -1 | -2 | 4 | -18 | -1 | -3 | . | .
O=C(CCCCCn1c(=S)[nH]c2ccc(N3CCOCC3)cc2c1=O)NCc1ccc2c(c1)OCO2 | 1 | 13* | -1 | 9 | 13 | -1 | 0 | 2
O=C(NCc1ccccc1)C(C1CC1)n1c(=O)c(-c2ccco2)nc2ccccc21 (stereo not drawn) | . | . | . | . | . | -4 | . | .
Cc1cccn2c(=O)c3cc(C(=O)NCCc4ccccc4)sc3nc12 | 8 | 18* | . | -2 | 0 | -5 | 13* | 3

Bioassay records: PubChem, several laboratories
